Test results from ChEMBL document CHEMBL4513216, “Probing the Open Global Health Chemical Diversity Library for Multistage-Active Starting Points for Next-Generation Antimalarials” (ACS Infect Dis, 2020).

Assay: Toxicity liver stage against HepG2, at 10uM
Format: cell-based
Design: test concentration 10 uM, cell line HepG2-A16-CD81EGFP
Conditions: human, HepG2-A16-CD81EGFP cells; read-out: INHIBITION
In short: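 Uninfected HepG2-A16-CD81EGFP cells, 3 × 10^3 per well, 1536-well, plated on prespotted compound at 10 μM final, parasite-free screening media added to match infected plates; puromycin 10 μM positive, DMSO 0.5% negative; run in parallel with 48 h PbLuc assay at 37 °C, 5% CO2; viability by CellTiter-Glo luminescence, normalized to controls.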

Row | Compound | cytotoxicity at 10 µM [%]
1 | O=c1[nH]c2c(-c3ccccn3)nsc2c(=O)n1CC1CC1 | 36.2
2 | CCc1ccc(CN2CCC3(CC2)C(=O)N(C)CCN3CC)cc1 | -4.13
3 | Cc1noc(C)c1CN1CCCC2(CCN(C(=O)C3CC3)C2)C1 (configuration not stated) | 2
4 | CS(=O)(=O)N1CCO[C@@H]2CN(C(=O)COC3CCCC3)C[C@@H]2C1 | 7.04
5 | Cc1cnc(N2CCC3(CC2)CC(NC(=O)C(C)C)CO3)nc1 (configuration not stated) | 8.19
6 | Cc1cccc(C(=O)N2CC[C@H]3C[C@@H](C)O[C@@H]3C2)n1 | 5.37
7 | COc1ccc(OC)c(NC(=O)CSc2ccc3nncn3n2)c1 | -14.2
8 | Cn1nc(C(=O)N2CCSCC2)cc1NC(=O)c1ccccc1 | -13.9
9 | Cc1nn(CCc2nnc(NCC(C)C)s2)c(C)c1Br | 1.91
10 | Cn1ccnc1C1(O)CCCN(Cc2ccncc2)CC1 (configuration not stated) | 1.52
11 | COc1ccc(N2CCNC(C(N)=O)C2)cc1 (configuration not stated) | -4.8
12 | CO[C@@H]1CCC[C@@H](NC(=O)CCCn2cncn2)[C@H]1O | 7.87
13 | COCC(=O)N1CCC(c2cc(-c3ccc(N)nc3)cc(C)n2)CC1 | 2.06
14 | CCN1CCCC(O)(c2nc(C)c(CCOc3ccccc3F)s2)CC1 (configuration not stated) | -32.1
15 | O=C(c1cc(C2CCCN(Cc3ccccn3)C2)no1)N1CCCC1 (configuration not stated) | -18.9
16 | COCCOCC(=O)N1C[C@@H]2CC[C@H](Oc3ccccc3)[C@@H]2C1 | -27.9
17 | c1ccc(-c2nnc(C3CCCN(CC4CCCCC4)C3)o2)nc1 (configuration not stated) | -28.5
18 | CN(C)C(=O)C1CN(Cc2nccs2)CCN(S(C)(=O)=O)C1 (configuration not stated) | 0.325
19 | CCC(CC)C(=O)NC1CCCc2nc(N3CCOCC3)ncc21 (configuration not stated) | 4.99
20 | O=C(Cc1ccc(F)cc1)N1CCCCC1c1ccn2ccnc2n1 (configuration not stated) | -0.722
21 | O=C(O)Cc1cn2cc(C(F)(F)F)ccc2n1 | 11.4

Row | Compound | cytotoxicity at 10 µM [%]
22 | CCn1cc(NC(=O)NCCN2CCCCCC2=O)cn1 | 0.107
23 | CCOc1ncccc1C(=O)NC1CC(=O)N(CC(F)(F)F)C1 (configuration not stated) | 4.43
24 | Cc1n[nH]c(C)c1CNC(=O)NC1CCCN(c2ccccc2F)C1 (configuration not stated) | -2.57
25 | O=C(c1ccon1)N1CCN(c2ccncc2Cl)CC1 | 2.22
26 | CCC(C)(NCC(N)=O)c1nccs1 (configuration not stated) | 7.3
27 | CCS(=O)(=O)CCSc1cccc(C#N)c1 | -3.24
28 | Cc1ccc(C(=O)NC2CCN(Cc3noc(C(C)C)n3)CC2)s1 | -10.7
29 | Cc1cnn(CCNCC(O)c2ccc(F)c(F)c2)c1 (configuration not stated) | -0.796
30 | CCc1nnc2n1CCN(C(=O)c1ccccc1OCC1CC1)C2 | 2.3
31 | CCC(CO)NC(=O)Cc1ccc(NC(=O)CC2=CCCCC2)cc1 (configuration not stated) | 0.571
32 | CC(=O)N1CCC(Nc2ccc(Br)cc2C#N)C1 (configuration not stated) | 2.5
33 | CN(c1ncnc2sccc12)C1CCCN(c2cccnn2)C1 (configuration not stated) | 0.0357
34 | COCCN(CCN(C)C)C(=O)NC1CC1 | -1.78
35 | COc1ccc2c(c1)C(NCCc1c(C)noc1C)CCCO2 (configuration not stated) | -2.79
36 | Cc1ccsc1CNC(=O)CC1CN(C(=O)OC(C)(C)C)C1 | -4.66
37 | CC(O)(CNC(=O)c1cccnc1-n1cccn1)c1ccco1 (configuration not stated) | 3.09
38 | CC(=O)NC(CC(=O)Nc1nc(C)c(C)s1)c1ccccc1 (configuration not stated) | 3.78
39 | Cc1cc(C)cc(OCC(=O)N2CCCN(CC(N)=O)CC2)c1 | 0.821
40 | Cc1cc(C(C)NC(=O)c2c[nH]c(=O)c(Cl)c2)c(C)o1 (configuration not stated) | 12.5
41 | CC(c1cc(F)ccc1F)N1CCN(C(=O)c2ccc(=O)[nH]c2)CC1 (configuration not stated) | 5.94
42 | O=C1CCN(CCS(=O)(=O)c2ccc(Cl)cc2)CCN1 | -8.48

Row | Compound | cytotoxicity at 10 µM [%]
43 | CCCC(=O)NC1CCCN(Cc2cccs2)C1 (configuration not stated) | -3.25
44 | CC(C)Oc1ncnc2c1CCN(C(=O)c1cccn1C)CC2 | 6.95
45 | CC(=O)c1cc(CC(=O)N2CCCC2c2nc(C(C)C)no2)cs1 (configuration not stated) | 3.07
46 | Cc1ncc(CN(C)C2CCCN(CCc3ccccc3)C2)n1C (configuration not stated) | -4.17
47 | CN(CCCC1CCCO1)C(=O)c1cccc(C#N)c1 (configuration not stated) | -7.52
48 | CN1CCN(C2CCCC2)C(CCO)C1 (configuration not stated) | 0.456
49 | CN(C)CC1(O)CCCN(c2ccnc3c(C(F)(F)F)cccc23)C1 (configuration not stated) | -4.55
50 | O=C(O)CCc1cc2n(n1)CCN(Cc1cnc(N3CCCC3)nc1)C2 | -1.89
51 | COc1cc2c(cc1-c1nc3c(cnn3C(C)C)[nH]1)OCO2 | -6.85
52 | CS(=O)(=O)N1CC[C@]2(O)CCN(CCCC(=O)c3ccccc3)C[C@@H]2C1 | -8.86
53 | CCC(CO)N(Cc1cccnc1)C(=O)c1ccncc1F (configuration not stated) | 2.59
54 | Cc1ccc(OC2(C(=O)N(C)Cc3ccoc3)CCNCC2)cc1 | 9.41
55 | CCOc1ccccc1N1CCN(c2nnc(C)o2)CC1 | -10.9
56 | COc1ccccc1OC1CN(C(=O)c2ccc(C(C)=O)s2)C1 | 2.01
57 | CC1(C)OC(=O)N(CCOc2ccc(F)cc2)C1=O | -8.68
58 | CC(C)N1CCC(CC(=O)NC[C@H]2CCc3ccccc3O2)CC1 | 2.04
59 | CN(CC1CCCO1)c1nc(-c2cccnc2)nc2c1CCNCC2 (configuration not stated) | -4.68
60 | CCN(CC1CCCN(CCc2cccc(OC)c2)C1)C(=O)CO (configuration not stated) | 9.34
61 | C/C=C(\C)CN1CCCn2nc(CNC(=O)C3CCC3)cc2C1 | 4.92
62 | COCc1cc(NCC(F)(F)F)n2nccc2n1 | 17
63 | COc1ccc(F)c(F)c1CN1CCC2(CC1)[C@H](O)C[C@@H]2OCCN | -14.5

Row | Compound | cytotoxicity at 10 µM [%]
64 | O=C(NCCn1ccnc1)c1ccn(-c2ccccc2F)n1 | 0.533
65 | Cc1cc(C)c(CNC(=O)N(C)Cc2ccc(F)cc2)c(=O)[nH]1 | -9.12
66 | Cc1ccc(C(C)NCc2c(C(C)C)nn(C)c2N2CCOCC2)o1 (configuration not stated) | -4.79
67 | O=S1(=O)CCC(N(Cc2nc(-c3ccccn3)no2)Cc2cccs2)C1 (configuration not stated) | -4.54
68 | CNS(=O)(=O)c1ccc(C(=O)N2CCCC2c2ccccc2C)o1 (configuration not stated) | -6.23
69 | CNc1nc(CNC(=O)Nc2cccc(-n3ccc(C)n3)c2)cs1 | -15.7
70 | COc1cccc(CNC(=O)c2cccnc2SC(C)C)c1 | -1.35
71 | O=C(c1ccnc(C2CCNCC2)c1)N1CCCC1 | 3.69
72 | COc1cccc(C(=O)N2CCOCC2CN(C)C)c1OC (configuration not stated) | -4.03
73 | CN1CC(=O)N(c2ccccc2)CC12CCN(Cc1nccn1C)C2 (configuration not stated) | -1.17
74 | CC(=O)N1CCN(c2cc(C3CCNCC3)ccn2)CC1 | 6.91
75 | O=C(COCC1CC[C@H]2[C@H](CCN2c2ncccn2)O1)N1CCCC1 (some centres not stated) | 1.27
76 | CCc1cnc(N2CC3(CCN(Cc4ccsc4)C3)C2)nc1 | 2.98
77 | Cc1nn(C)c(C)c1S(=O)(=O)N1CC[C@@H]2O[C@@H](C)C[C@H]2C1 | 7.15
78 | COc1ncccc1CN1CCn2c(C(=O)N3CCCC3)cnc2C1 | 8.28
79 | CCc1cnc(N2C[C@@H]3C[C@H](C(=O)NCC(C)C)[C@H](C2)O3)nc1 | 12
80 | O=C(CC1[C@H]2CN(Cc3ccsc3)C[C@@H]12)N1CCCC1 (some centres not stated) | -1.16
81 | NC(=O)NCC(=O)N1C[C@@H]2CC[C@H]1CN(Cc1cscn1)C2 | 8.86
82 | COCC(=O)NCC1(COc2cnccn2)C[C@@H](O)[C@@H](O)C1 (some centres not stated) | 2.17
